Data on eight molecules can be found in ChEMBL document CHEMBL3576850 (J Nat Prod, 2015).

Values after ≈ are worked out from the molar mass of the structure shown. Active and inactive are the calls of the source. No cut-off for these calls is given here. Bounds are passed on as bounds.

Experiment [1] can be described thus: Inhibition of recombinant his-tagged methicillin-resistant Staphylococcus aureus pyruvate kinase expressed in Escherichia coli BL-21(DE3) using PEP as substrate after 5 mins by L-LDH coupled assay.
Experiment [2] addresses Pyruvate kinase PKM (Homo sapiens) (UniProt P14618). Put plainly: Inhibition of recombinant his-tagged human pyruvate kinase M1 expressed in Escherichia coli BL-21(DE3) using PEP as substrate at 5 uM after 5 mins by L-LDH coupled assay relative to control. The essentials: (§1)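 His-tagged human PK isoform in a continuous rabbit muscle L-LDH-coupled assay, read as 340 nm absorbance change. Compounds added from DMSO, final DMSO ≤1%. Three measurements, each in triplicate.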

Experiment [3] has the same target. Put plainly: Inhibition of recombinant his-tagged human pyruvate kinase M2 expressed in Escherichia coli BL-21(DE3) using PEP as substrate at 5 uM after 5 mins by L-LDH coupled assay relative to control. Summed up: as §1
Experiment [4] has as its target Pyruvate kinase PKLR (Homo sapiens) (UniProt P30613). Put plainly: Inhibition of recombinant his-tagged human pyruvate kinase R expressed in Escherichia coli BL-21(DE3) using PEP as substrate at 5 uM after 5 mins by L-LDH coupled assay relative to control. The essentials: as §1
For experiment [5] the target is unchanged. Description: Inhibition of recombinant his-tagged human pyruvate kinase L expressed in Escherichia coli BL-21(DE3) using PEP as substrate at 5 uM after 5 mins by L-LDH coupled assay relative to control. Summed up:
as §1

Experiment [6] relates to Staphylococcus aureus. Put plainly: Antibacterial activity against methicillin-susceptible Staphylococcus aureus RN4220 by 2-fold serial broth microdilution method. Type of experiment: functional. On the technique in general: Dilution methods test growth across graded concentrations, often in twofold steps.
The subject of experiment [7] is Staphylococcus aureus. Description: Antibacterial activity against methicillin-resistant Staphylococcus aureus 252 by 2-fold serial broth microdilution method. Type of experiment: functional.
For experiment [8], the target named is Pyruvate kinase PKM (Homo sapiens) (UniProt P14618). Description: Inhibition of recombinant his-tagged human pyruvate kinase M1 expressed in Escherichia coli BL-21(DE3) using PEP as substrate at 10 uM after 5 mins by L-LDH coupled assay relative to control. The essentials: as §1
For experiment [9] the target is unchanged. Put plainly: Inhibition of recombinant his-tagged human pyruvate kinase M2 expressed in Escherichia coli BL-21(DE3) using PEP as substrate at 10 uM after 5 mins by L-LDH coupled assay relative to control. The essentials: as §1
Experiment [10] addresses Pyruvate kinase PKLR (Homo sapiens) (UniProt P30613). Description: Inhibition of recombinant his-tagged human pyruvate kinase R expressed in Escherichia coli BL-21(DE3) using PEP as substrate at 10 uM after 5 mins by L-LDH coupled assay relative to control. Summed up: as §1
Experiment [11] has the same target. Put plainly: Inhibition of recombinant his-tagged human pyruvate kinase L expressed in Escherichia coli BL-21(DE3) using PEP as substrate at 10 uM after 5 mins by L-LDH coupled assay relative to control. The essentials: as §1

Sequence of Pyruvate kinase PKM (Homo sapiens) (P14618 2-531 limits assumed): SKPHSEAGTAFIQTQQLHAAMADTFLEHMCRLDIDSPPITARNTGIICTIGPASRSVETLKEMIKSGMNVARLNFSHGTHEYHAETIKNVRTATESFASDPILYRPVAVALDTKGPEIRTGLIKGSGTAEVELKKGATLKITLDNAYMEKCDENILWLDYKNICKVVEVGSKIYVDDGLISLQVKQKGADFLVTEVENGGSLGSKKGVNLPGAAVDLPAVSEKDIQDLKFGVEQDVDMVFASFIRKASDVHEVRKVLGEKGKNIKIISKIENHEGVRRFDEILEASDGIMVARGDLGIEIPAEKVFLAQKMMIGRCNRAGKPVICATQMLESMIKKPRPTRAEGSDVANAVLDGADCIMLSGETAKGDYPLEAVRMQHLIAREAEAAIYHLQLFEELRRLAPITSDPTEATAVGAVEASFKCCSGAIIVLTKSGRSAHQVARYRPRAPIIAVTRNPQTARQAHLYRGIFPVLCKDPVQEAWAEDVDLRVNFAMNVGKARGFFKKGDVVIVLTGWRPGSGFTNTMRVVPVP
Sequence of Pyruvate kinase PKLR (Homo sapiens) (P30613 whole entry, looked up): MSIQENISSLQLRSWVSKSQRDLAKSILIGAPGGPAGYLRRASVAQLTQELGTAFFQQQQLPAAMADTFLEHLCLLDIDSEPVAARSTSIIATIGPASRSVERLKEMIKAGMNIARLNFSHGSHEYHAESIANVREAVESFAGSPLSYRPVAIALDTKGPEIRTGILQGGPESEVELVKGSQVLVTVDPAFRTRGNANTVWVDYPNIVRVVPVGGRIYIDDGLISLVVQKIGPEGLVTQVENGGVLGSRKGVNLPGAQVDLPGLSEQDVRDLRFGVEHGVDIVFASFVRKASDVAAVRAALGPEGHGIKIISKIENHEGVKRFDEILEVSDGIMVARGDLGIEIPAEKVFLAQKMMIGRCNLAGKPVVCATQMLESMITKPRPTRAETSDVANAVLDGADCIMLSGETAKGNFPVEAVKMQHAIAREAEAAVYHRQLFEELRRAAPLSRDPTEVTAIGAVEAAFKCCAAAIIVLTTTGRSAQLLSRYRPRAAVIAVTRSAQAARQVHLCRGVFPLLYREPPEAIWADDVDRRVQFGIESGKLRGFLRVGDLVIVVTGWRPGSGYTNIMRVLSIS

As usually defined, the IC50 is the concentration that gives 50% inhibition. As usually defined, the inhibition is the change of the read-out against control, counted positive when it falls. Take `O=C(c1nc(-c2c[nH]c3cc(I)ccc23)c[nH]1)c1c[nH]c2cc(I)ccc12`: the 50% inhibitory concentration (IC50) in [1] amounted to 3.3 nM. For the same molecule, the inhibition was 0% in experiment [2], 0% in [3], < 40% in experiment [4] and < 40% in experiment [5].

As usually defined, the MIC is the lowest concentration found to suppress growth. Read a high MIC as a need for much substance. As to `O=C1NC[C@@H](c2c[nH]c3cc(Br)ccc23)N[C@H]1c1c[nH]c2cc(Br)ccc12` (relative stereo) [CIS-3,4-DIHYDROHAMACANTHIN B], the IC50 in [1] was 16 nM. Further, the minimum inhibitory concentration (MIC) in the experiment on Staphylococcus aureus [6] worked out at 6.25 µg/mL (≈ 12.8 µM); in the experiment with Staphylococcus aureus [7], 12.5 µg/mL (≈ 25.6 µM).

Consider `O=C(c1nc(-c2c[nH]c3ccccc23)c[nH]1)c1c[nH]c2ccccc12`, for which the inhibition result in experiment [8], in experiment [9], in experiment [10] and in [11] was “inactive” in each case.

For `O=C(c1nc(-c2c[nH]c3c(Cl)cccc23)c[nH]1)c1c[nH]c2c(Cl)cccc12`, the IC50 in experiment [1] turned out to be 26000 nM. Moreover, the inhibition entry in experiment [8], in [9], in experiment [10] and in [11] was “inactive” throughout.

Regarding `O=C(c1nc(-c2c[nH]c3cc(Cl)ccc23)c[nH]1)c1c[nH]c2cc(Cl)ccc12`, the IC50 in experiment [1] turned out to be 1.5 nM. The inhibition in experiment [2] was 0%; in [3], 0%; in experiment [4] it was < 40%; in experiment [5], < 40%.

`O=C(c1nc(-c2c[nH]c3cc(F)ccc23)c[nH]1)c1c[nH]c2cc(F)ccc12`: the IC50 in experiment [1] worked out at 24 nM. The inhibition result in [8], in experiment [9], in experiment [10] and in experiment [11] was “inactive” each time.

In the case of `O=C(c1nc(-c2c[nH]c3ccc(Br)cc23)c[nH]1)c1c[nH]c2ccc(Br)cc12`, the half-inhibitory concentration (IC50) in experiment [1] is 6.4 nM. The inhibition in experiment [2] is 0%; in experiment [3] it was 0%; in [4] it was < 40%; in [5], < 40%.

Consider `O=C(c1ncc(-c2c[nH]c3cc(Br)ccc23)[nH]1)c1c[nH]c2cc(Br)ccc12`, for which the inhibition in experiment [2] was 0%; in experiment [3] it was 0%; in experiment [4] it was < 40%; in experiment [5] it was < 40%.
